From paper PMC9742152 (ChemMedChem, 2022)
Read-outs that look alike come from different tables or passages of the source. One block for each compound: values may come before it.

Legend:
[1] = tested on: MCF-7 breast cancer cells; test: Anti-proliferative assay, MCF-7 cells; type: cell-based, human; conditions: read-out: GI50 MCF-7
In short: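 MCF-7 cells kept at 37 °C, 5% CO2 in RPMI 1640 with 17% FBS, 2 mM L-glutamine and gentamicin, in full (not estrogen-deprived) media; seeded 5000 cells/well, grown 24 h without compound, then exposed to test compound at 10−9–10−4 M or vehicle. Cell protein measured by sulforhodamine B staining at 96 h; GI50 is the mean of two determinations.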

[2] = tested on: MDA MB-231 breast cancer cells; test: Anti-proliferative assay, MDA MB-231 cells; type: cell-based, human; conditions: read-out: GI50 MDA MB-231
In short: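 MDA MB-231 cells kept at 37 °C, 5% CO2 in RPMI-1640 with 10% FBS, penicillin and streptomycin; seeded 8000 cells/well, allowed to adhere 24 h, then given test compound or vehicle. BrdU incorporation kit assay run at 48 h; signal expressed as percent of mean control to derive GI50; experiments in triplicate, mean of three determinations.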

[3] = tested on: Bovine brain tubulin; test: Inhibition of tubulin assembly; type: biochemical; conditions: for IC50: read-out: Tubulin assembly IC50, 10 μM tubulin, mean ±SD
[4] = tested on: HOP-62; test: NCI 60-cell line assay, Lung HOP-62; type: cell-based
[5] = tested on: HCT-116; test: NCI 60-cell line assay, Colon HCT-116; type: cell-based
[6] = tested on: SF-539; test: NCI 60-cell line assay, CNS SF-539; type: cell-based; conditions: read-out: GI50 CNS SF-539
[7] = tested on: UACC-62; test: NCI 60-cell line assay, Melanoma UACC-62; type: cell-based
[8] = tested on: OVCAR-3; test: NCI 60-cell line assay, Ovarian OVCAR-3; type: cell-based
[9] = tested on: SN12C; test: NCI 60-cell line assay, Renal SN12C; type: cell-based; conditions: read-out: GI50 Renal SN12C
[10] = tested on: NCI-60 cell line panel; test: NCI 60-cell line assay, mean over whole panel; type: cell-based; conditions: for IC50: read-out: MGM (mean concentration that caused 50% growth inhibition in all 60 cell lines)
[11] = target: T1, steroid sulfatase (STS) (Homo sapiens, UniProt P08842); test: In vitro cell-free sulfatase assay, JEG-3 lysate; type: biochemical
T1 sequence (P08842 22-583): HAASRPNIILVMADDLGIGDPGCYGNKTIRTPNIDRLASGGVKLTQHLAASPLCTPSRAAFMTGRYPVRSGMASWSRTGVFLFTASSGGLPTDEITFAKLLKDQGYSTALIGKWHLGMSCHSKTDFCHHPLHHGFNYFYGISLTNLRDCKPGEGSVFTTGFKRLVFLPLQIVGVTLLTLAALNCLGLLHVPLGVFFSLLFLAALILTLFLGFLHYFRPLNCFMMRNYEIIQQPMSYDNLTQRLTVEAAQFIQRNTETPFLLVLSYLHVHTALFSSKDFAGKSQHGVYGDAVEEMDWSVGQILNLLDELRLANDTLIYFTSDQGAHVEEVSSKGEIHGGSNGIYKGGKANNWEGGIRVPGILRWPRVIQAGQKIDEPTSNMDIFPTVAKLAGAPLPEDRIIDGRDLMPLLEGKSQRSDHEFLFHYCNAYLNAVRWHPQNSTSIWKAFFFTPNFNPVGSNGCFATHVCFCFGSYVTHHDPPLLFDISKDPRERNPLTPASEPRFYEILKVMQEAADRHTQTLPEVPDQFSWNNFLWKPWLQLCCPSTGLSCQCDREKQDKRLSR

[12] = Hydrolysis in wet DMSO-d6 at 25 °C followed by 1H NMR; conditions: for % hydrolysed (conversion into the phenol) after 30 days: wet DMSO-d6, room temperature, water/substrate ~60:1
[13] = tested on: Bovine brain tubulin; test: Inhibition of [3H]colchicine binding to tubulin; conditions: 5 μM inhibitor, 5.0 μM [3H]colchicine, 1.0 μM tubulin, mean ±SD
[14] = target: T1, steroid sulfatase (STS); test: In vitro whole cell sulfatase assay, intact JEG-3 cells; type: cell-based
[15] = cited from earlier work
[16] = Homo sapiens, HOP-62, read-out: GI50 Lung HOP-62
[17] = Homo sapiens, HCT-116, read-out: GI50 Colon HCT-116
[18] = Homo sapiens, UACC-62, read-out: GI50 Melanoma UACC-62
[19] = Homo sapiens, OVCAR-3, read-out: GI50 Ovarian OVCAR-3
[20] = wet DMSO-d6, 25 °C, 0 days, 1H NMR
[21] = wet DMSO-d6, 25 °C, 15 days, 1H NMR
[22] = wet DMSO-d6, 25 °C, 30 days, 1H NMR
[23] = MCF-7, full media, 96 h, mean of two determinations
[24] = NCI-60, mean of three determinations

Structure (SMILES): C[C@]12CC[C@@H]3c4cc(OC(F)F)c(O)cc4CC[C@H]3[C@@H]1CC[C@@H]2O [Compound 9, 2-Difluoromethoxy-3,17β-bis-hydroxyestra-1,3,5(10)-triene]
GI50 ([1]; Homo sapiens, MCF7, 96 h): 2600 nM
GI50 ([2]; Homo sapiens, MDA-MB-231, 48 h): 3030 nM
IC50 [3]: 12.4 ± 0.1 µM

Structure (SMILES): C[C@]12CC[C@@H]3c4cc(OC(F)F)c(O)cc4CC[C@H]3[C@@H]1CC[C@@H]2OS(N)(=O)=O [Compound 11, 2-Difluoromethoxy-3-hydroxy-17β-sulfamoyloxyestra-1,3,5(10)-triene]
GI50 ([1]; Homo sapiens, MCF7, 96 h): > 5000 nM
GI50 ([2]; Homo sapiens, MDA-MB-231, 48 h): > 10000 nM
GI50 [4, 16]: 648 nM
GI50 [5, 17]: 375 nM
GI50 ([6]; Homo sapiens): 427 nM
GI50 [7, 18]: 460 nM
GI50 [8, 19]: 383 nM
GI50 ([9]; Homo sapiens, SN12C): 1220 nM
IC50 ([10]; 60 cell): 813 nM
IC50 [3]: > 20 µM
IC50 [11]: > 5000 nM
STS inhibition in JEG-3 lysate (in words) ([11]; JEG-3 lysate): inactive
% of the compound in the reaction mixture, 0 days [12, 20]: 0%
% of the compound in the reaction mixture, 15 days [12, 21]: 68%
% of the compound in the reaction mixture, 30 days [12, 22]: 92%

Structure (SMILES): C[C@]12CC[C@@H]3c4cc(OC(F)F)c(OS(N)(=O)=O)cc4CC[C@H]3[C@@H]1CC[C@@H]2O [Compound 12, 2-Difluoromethoxy-3-sulfamoyloxy-17β-hydroxyestra-1,3,5(10)-triene]
GI50 ([1]; Homo sapiens, MCF7, 96 h): 1100 nM
GI50 ([2]; Homo sapiens, MDA-MB-231, 48 h): 1110 nM
GI50 [4, 16]: 634 nM
GI50 [5, 17]: 406 nM
GI50 ([6]; Homo sapiens): 313 nM
GI50 [7, 18]: 498 nM
GI50 [8, 19]: 386 nM
GI50 ([9]; Homo sapiens, SN12C): 692 nM
IC50 ([10]; 60 cell): 646 nM
IC50 [3]: 6.6 ± 0.7 µM
Colchicine binding (% Inhibition) [13]: 22 ± 1%
IC50 [11]: 75 nM
IC50 [14]: 18.6 nM

Structure (SMILES): COc1cc2c(cc1O)CC[C@@H]1[C@@H]2CC[C@]2(C)[C@@H](OS(N)(=O)=O)CC[C@@H]12 [Compound 22]
% of the compound in the reaction mixture, 0 days [12, 20]: 0%
% of the compound in the reaction mixture, 15 days [12, 21]: 19%
% of the compound in the reaction mixture, 30 days [12, 22]: 31%

Structure (SMILES): C[C@]12CC[C@@H]3c4cc(OC(F)F)c(O)cc4CC[C@H]3[C@@H]1CCC2=O [Compound 15, 2-Difluoromethoxy-3-hydroxyestra-1,3,5(10)-trien-17-one]
GI50 ([1]; Homo sapiens, MCF7, 96 h): > 5000 nM
GI50 ([2]; Homo sapiens, MDA-MB-231, 48 h): > 10000 nM
IC50 [3]: > 20 µM

Structure (SMILES): COc1cc2c(cc1OS(N)(=O)=O)CC[C@@H]1[C@@H]2CC[C@]2(C)[C@@H](OS(N)(=O)=O)CC[C@@H]12 [Compound 4, 2-methoxyestradiol-3,17-O,O-bissulfamate, reference compound]
GI50 [1, 23]: 520 nM
IC50 [3]: 2.3 ± 0.1 µM
Colchicine binding (% Inhibition) [13]: 33 ± 3%
bioavailability [15]: ~85%
% of the compound in the reaction mixture, 0 days [12]: 100%
% of the compound in the reaction mixture, 15 days [12]: 81%
% of the compound in the reaction mixture, 30 days [12]: 69%
% hydrolysed (conversion into the phenol) after 30 days ([12]; 30 days): 31%

GI50 [1, 23]: 280 nM
GI50 ([2]; MDA MB-231, 48 h, mean of three determinations): 740 nM
IC50 [3]: 3.9 ± 0.5 µM
Colchicine binding (% Inhibition) [13]: 19 ± 0.5%
% of the compound in the reaction mixture, 0 days [12, 20]: 100%
% of the compound in the reaction mixture, 15 days [12, 21]: 32%
% of the compound in the reaction mixture, 30 days [12, 22]: 8%
T1/2 of hydrolysis ([12]; wet DMSO-d6, estimated from Table 1): ~ 10 days
% hydrolysed (conversion into the phenol) after 30 days ([12]; 30 days): 92%
Structure (SMILES): C[C@]12CC[C@@H]3c4cc(OC(F)F)c(OS(N)(=O)=O)cc4CC[C@H]3[C@@H]1CC[C@@H]2OS(N)(=O)=O [Compound 10, 2-Difluoromethoxy-3–17β-bis-sulfamoyloxyestra-1,3,5(10)-triene]
GI50 ([4]; read-out: GI50 Lung HOP-62, NCI-60, mean of three determinations): 1980 nM
GI50 ([5]; read-out: GI50 Colon HCT-116, NCI-60, mean of three determinations): 474 nM
GI50 [6, 24]: 266 nM
GI50 ([7]; read-out: GI50 Melanoma UACC-62, NCI-60, mean of three determinations): 564 nM
GI50 ([8]; read-out: GI50 Ovarian OVCAR-3, NCI-60, mean of three determinations): 527 nM
GI50 [9, 24]: 567 nM
overall anti-proliferative activity in NCI 60-cell line panel (in words) ([10]; average GI50, NCI-60): sub-micromolar
IC50 ([10]; all 60 cell lines): 661 nM
fold less active than CA-4 in tubulin assembly ([3]; vs CA-4): about 3 fold

IC50 [3]: 8.3 ± 0.8 µM
Colchicine binding (% Inhibition) [13]: 36 ± 3%
Structure (SMILES): COc1cc2c(cc1O)CC[C@@H]1[C@@H]2CC[C@]2(C)[C@@H](O)CC[C@@H]12 [Compound 1, 2-Methoxyestradiol, reference compound]
bioavailability [15]: ~1%

times more potent than 16, JEG-3 lysate assay ([11]; vs 16): about 3 times
times more potent than 16, whole cells ([14]; vs 16): about 100 times
% of the compound in the reaction mixture, 0 days [12, 20]: 100%
% of the compound in the reaction mixture, 15 days [12, 21]: 24%
% of the compound in the reaction mixture, 30 days [12, 22]: 5%
Structure (SMILES): C[C@]12CC[C@@H]3c4cc(C(F)F)c(OS(N)(=O)=O)cc4CC[C@H]3[C@@H]1CCC2=O [Compound 23, 2-difluoromethylestrone sulfamate, reference compound]

Structure (SMILES): C[C@]12CC[C@@H]3c4cc(OC(F)F)c(OS(N)(=O)=O)cc4CC[C@H]3[C@@H]1CCC2=O [Compound 16, 2-Difluoromethoxy-3-sulfamoyloxyestra-1,3,5(10)-trien-17-one]
GI50 ([1]; Homo sapiens, MCF7, 96 h): 580 nM
GI50 ([2]; Homo sapiens, MDA-MB-231, 48 h): 990 nM
IC50 [3]: 4.3 ± 0.2 µM
Colchicine binding (% Inhibition) [13]: 32 ± 4%
IC50 [11]: 56 nM
IC50 [14]: 5.6 nM

Structure (SMILES): COc1ccc(/C=C\c2cc(OC)c(OC)c(OC)c2)cc1O [CA-4, combretastatin A-4, reference compound]
Colchicine binding (% Inhibition) [13]: 98 ± 1%
